From ChEMBL document CHEMBL4261589, “Structure-based design of allosteric calpain-1 inhibitors populating a novel bioactivity space” (Eur J Med Chem, 2018)
Calls of active or inactive are those of the source. The calls are words filed in the database; no cut-off is given here.

Experiments:
[1] = target: T1, Calpain-1 catalytic subunit (Sus scrofa, UniProt P35750); assay: Inhibition of full length porcine Calpain-1 complex using (H2NeK(-FAM)-EVYGMMK(DABCYL)eOH) substrate by FRET assay
T1 sequence (P35750 whole entry): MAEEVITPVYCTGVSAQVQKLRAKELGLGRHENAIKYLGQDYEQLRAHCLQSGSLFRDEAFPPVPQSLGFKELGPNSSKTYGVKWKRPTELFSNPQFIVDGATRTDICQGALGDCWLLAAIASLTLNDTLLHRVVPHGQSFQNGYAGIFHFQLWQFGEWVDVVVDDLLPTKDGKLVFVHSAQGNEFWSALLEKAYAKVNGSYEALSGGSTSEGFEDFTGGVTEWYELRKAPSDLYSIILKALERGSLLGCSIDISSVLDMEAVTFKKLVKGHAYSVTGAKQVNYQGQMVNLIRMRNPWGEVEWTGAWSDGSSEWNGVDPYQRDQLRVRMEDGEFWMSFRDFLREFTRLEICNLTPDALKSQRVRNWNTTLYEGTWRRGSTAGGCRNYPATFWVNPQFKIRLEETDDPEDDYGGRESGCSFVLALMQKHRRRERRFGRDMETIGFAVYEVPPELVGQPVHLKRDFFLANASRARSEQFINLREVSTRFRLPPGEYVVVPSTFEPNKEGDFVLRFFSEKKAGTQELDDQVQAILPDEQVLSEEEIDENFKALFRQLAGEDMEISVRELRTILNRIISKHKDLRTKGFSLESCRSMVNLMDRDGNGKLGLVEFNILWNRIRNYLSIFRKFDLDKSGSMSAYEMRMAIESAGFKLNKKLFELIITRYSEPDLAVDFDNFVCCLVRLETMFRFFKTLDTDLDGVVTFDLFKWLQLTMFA
How it was run: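 Purified porcine calpain-1 (25 nM) with 1 µM FAM/DABCYL α-spectrin peptide, cleaved at Tyr-Gly, in 10 mM HEPES, 10 mM DTT, 0.5 mM EDTA, 0.1% BSA, pH 6.8, at 37 °C. Compounds (5 nM–200 µM, from DMSO stock) were added before starting with 5 mM CaCl2. Fluorescence read at ex 490/em 520 nm. DMSO-alone controls were run. IC50 given as mean ± SD of three independent experiments.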

[2] = target: Calpain-1 catalytic subunit (Homo sapiens) (UniProt P07384); assay: Inhibition of human Calpain-1 active site domain using (H2NeK(-FAM)-EVYGMMK(DABCYL)eOH) substrate by FRET assay
[3] = target: Calpain small subunit 1 (Homo sapiens) (UniProt P04632); assay: Binding affinity to human Calpain-1 PEF(S) domain at 0.5 to 500 uM expressed in Escherichia coli BL21-CodonPlus (DE3) RP cells incubated for 5 mins by TNS displacement assay
Chain of Calpain small subunit 1 (Homo sapiens) (P04632 whole entry, looked up): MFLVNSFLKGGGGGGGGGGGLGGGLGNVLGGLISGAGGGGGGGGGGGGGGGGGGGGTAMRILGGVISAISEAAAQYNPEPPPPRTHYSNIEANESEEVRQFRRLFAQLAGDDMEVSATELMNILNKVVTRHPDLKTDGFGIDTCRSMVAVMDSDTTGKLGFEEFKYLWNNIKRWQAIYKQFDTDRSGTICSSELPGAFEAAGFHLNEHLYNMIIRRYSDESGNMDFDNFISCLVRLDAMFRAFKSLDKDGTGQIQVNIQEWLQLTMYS

Row | Structure (SMILES) | IC50 [1] | IC50 [2] | Activity [3] | IC50 ([1]; read-out: IC50) | IC50 ([2]; read-out: IC50)
1 | COCCOc1nc(-c2cccc(C(F)(F)F)c2)n(-c2ccc(NC(=O)C(C)C)cc2)n1 | Not Active | Not Active | – | – | –
2 | FC(F)(F)c1cccc(CSc2nnc3ccc(-c4ccccn4)nn23)c1 | Not Active | Not Active | – | – | –
3 | FC(F)(F)c1ccc(CSc2nnc3ccc(-c4ccccn4)nn23)cc1 | – | Not Active | – | 20.5 µM | –
4 | O=C(O)/C(S)=C/c1ccc(I)cc1 | – | – | Active | 19.3 µM | 17.8 µM
5 | NC(=O)c1cccc(NS(=O)(=O)c2cccc(C(F)(F)F)c2)c1 | Not Active | Not Active | Active | – | –

Next, values leading:

Row | IC50 [1] | IC50 [2] | Activity [3] | IC50 ([1]; read-out: IC50) | IC50 ([2]; read-out: IC50) | Structure (SMILES)
6 | Not Active | Not Active | inactive | – | – | O=C1CCCN1c1cccc(NS(=O)(=O)c2cccc(C(F)(F)F)c2)c1
7 | Not Active | Not Active | – | – | – | COCCOc1nc(-c2ccc(OC)cc2)n(-c2cccc(NC(=O)c3ccc(C)c(C(F)(F)F)c3)c2)n1
8 | – | Not Active | – | 29.7 µM | – | O=C(CSc1nnc2ccc(-c3ccccn3)nn12)Nc1cccc(C(F)(F)F)c1
9 | Not Active | Not Active | Active | – | – | O=C(NC1CCC(O)CC1)c1ccc(S(=O)(=O)Nc2cccc(C(F)(F)F)c2)cc1 (stereo not drawn)
10 | – | – | Active | > 100 µM | 41.1 µM | O=C(O)c1cc(NS(=O)(=O)c2ccc(F)cc2)cnc1N1CCCCCC1
11 | – | – | Active | 7.5 µM | > 100 µM | CC(C)(C)NC(=O)c1ccc(Oc2cc(F)c(CC(=O)O)cc2Cl)c(NS(=O)(=O)c2ccc(C3CC3)cc2Cl)c1 [VIDUPIPRANT]
